Measured values reported in ChEMBL document CHEMBL4402565, “α-Ketoamides as Broad-Spectrum Inhibitors of Coronavirus and Enterovirus Replication: Structure-Based Design, Synthesis, and Activity Assessment” (J Med Chem, 2020).

What was measured:
[1] = Inhibition of Enterovirus A71 protease 3C using DabcylKEALFQ-GPPQF-E(Edans)-NH2 as substrate incubated for 10 mins by fluorospectrometry
Method in brief: (§1)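 FRET cleavage assay in 20 mM Tris-HCl, 100 mM NaCl, 1 mM EDTA, 1 mM DTT, pH 7.3. Final enzyme 2 μM for CVB3 3Cpro or 3 μM for EV-A71 3Cpro, preincubated with inhibitor (0–100 μM) for 10 min at 37 °C. Reaction started with 20 μM final Dabcyl-KEALFQ↓GPPQF-E(Edans)-NH₂. Edans dequenching read at ex 360/em 460 nm. Triplicate, mean ± SD.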

[2] = Inhibition of SARS coronavirus M protease using Dabcyl-KTSAVLQ-SGFRKM-E(Edans)-NH2 as substrate incubated for 10 mins by fluorospectrometry; set-up: species or system Severe acute respiratory syndrome-related coronavirus
Method in brief: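 FRET cleavage assay with 0.5 µM recombinant SARS-CoV Mpro (authentic termini) in 20 mM Tris-HCl, 100 mM NaCl, 1 mM EDTA, 1 mM DTT, pH 7.3. Enzyme was preincubated with inhibitor (0–100 µM) for 10 min at 37 °C, then 20 µM final substrate was added. Fluorescence was read at ex 360/em 460 nm. Triplicate, mean ± SD; IC50 from curve fitting.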

Enterovirus A71 [3] = test: Antiviral activity against Enterovirus A71 infected in HuH7 cells expressing T7 RNA polymerase assessed as reduction in viral RNA replication incubated for 24 hrs by luciferase reporter gene assay; format: functional, organism-based; details: Enterovirus A, Huh-7, 24 h
Method in brief: (§2)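 Huh-T7 cells (DMEM, 2 mM glutamine, penicillin/streptomycin, 10% FCS growth or 2% maintenance, G-418 400 μg·mL⁻¹) transfected with enteroviral replicon. Compound added in growth medium at 40 μM for screening or 0, 1.25, 2.5, 5, 10, 20, 40 μM for EC50. After 24 h, cells lysed and luciferase activity read. Triplicate or quadruplicate, mean ± SD.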

[4] = Inhibition of […] protease 3C using DabcylKEALFQ-GPPQF-E(Edans)-NH2 as substrate incubated for 10 mins by fluorospectrometry; set-up: species or system Coxsackievirus; method in brief: as §1
[5] = Inhibition of human coronavirus NL63 M protease using Dabcyl-KTSAVLQ-SGFRKM-E(Edans)-NH2 as substrate incubated for 10 mins by fluorospectrometry
Method in brief: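 0.5 μM final HCoV-NL63 Mpro preincubated 10 min at 37 °C with inhibitor (0–100 μM) in pH 7.3 Tris buffer (100 mM NaCl, 1 mM EDTA, 1 mM DTT). Cleavage of 20 μM Dabcyl-KTSAVLQ↓SGFRKM-E(Edans)-NH₂ followed by fluorescence at 460 nm with 360 nm excitation. IC50 from triplicate measurements, mean ± SD.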

Enterovirus A71 [6] = test: Antiviral activity against Enterovirus A71 infected in RD cells assessed as reduction in virus-induced cytopathic effect incubated for 3 days by MTS assay; format: functional, organism-based; details: Enterovirus A, 72 h
Method in brief: (§3)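 CPE reduction assay. RD (EV-A71) or HeLa Rh (EV-D68, HRV) cells seeded 24 h earlier in medium with 2% FCS; HRV2/HRV14 medium contained 30 mM MgCl₂. Serial compound dilutions added with virus. At 3 days post infection, 5% MTS added for 1 h at 37 °C and OD498 read. EC50 taken as 50% protection versus controls by logarithmic interpolation; morphology also checked microscopically.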

SARS-CoV [7] = test: Antiviral activity against SARS coronavirus infected in Vero E6 cells assessed as reduction in virus-induced cytopathic effect incubated for 2 days by non-radioactive cell proliferation assay; format: functional, organism-based; details: Severe acute respiratory syndrome-related coronavirus, Vero C1008, 48 h
[8] = Therapeutic index, ratio of CC50 for human HeLa Rh cells to EC50 for Human rhinovirus 2 infected in human HeLa Rh cells; format: toxicity, cell-based; details: read-out: Ratio CC50/EC50
[9] = Cytotoxicity against human HuH7 cells expressing T7 RNA polymerase assessed as reduction in cell viability incubated for 2 days by non-radioactive cell proliferation assay; format: cell-based, Huh-7
rhinovirus A2 = test: Antiviral activity against Human rhinovirus 2 infected in HeLa Rh cells assessed as reduction in virus-induced cytopathic effect incubated for 3 days by MTS assay; format: functional, organism-based; details: Rhinovirus A, 72 h; method in brief: as §3
[10] = Antiviral activity against […] infected in HuH7 cells expressing T7 RNA polymerase assessed as reduction in virus-induced cytopathic effect incubated for 2 days by non-radioactive cell proliferation assay; format: functional, organism-based; details: B3, Huh-7, 48 h
[11] = Therapeutic index, ratio of CC50 for human HeLa Rh cells to EC50 for Human rhinovirus 14 infected in human HeLa Rh cells; format: toxicity, cell-based; details: read-out: Ratio CC50/EC50
[12] = Therapeutic index, ratio of CC50 for human HeLa Rh cells to EC50 for Enterovirus D68 infected in human HeLa Rh cells; format: toxicity, cell-based; details: read-out: Ratio CC50/EC50
[13] = tested on: Middle East respiratory syndrome-related coronavirus; test: Antiviral activity against Middle East respiratory syndrome coronavirus infected in Vero cells assessed as reduction in virus-induced cytopathic effect incubated for 3 days by non-radioactive cell proliferation assay; format: functional, organism-based; details: 72 h
[14] = Antiviral activity against […] infected in HuH7 cells expressing T7 RNA polymerase assessed as reduction in viral RNA replication incubated for 24 hrs by luciferase reporter gene assay; format: functional, organism-based; details: B3, Huh-7, 24 h; method in brief: as §2
[15] = Cytotoxicity against human HeLa Rh cells assessed as reduction in cell viability incubated for 3 days by MTS assay; format: cell-based
rhinovirus B14 = test: Antiviral activity against Human rhinovirus 14 infected in HeLa Rh cells assessed as reduction in virus-induced cytopathic effect incubated for 3 days by MTS assay; format: functional, organism-based; details: Rhinovirus B, 72 h; method in brief: as §3
[16] = Cytotoxicity against human RD cells assessed as reduction in cell viability incubated for 3 days by MTS assay; format: cell-based
[17] = tested on: Middle East respiratory syndrome-related coronavirus; test: Antiviral activity against Middle East respiratory syndrome coronavirus infected in HuH7 cells expressing T7 RNA polymerase assessed as reduction in virus-induced cytopathic effect incubated for 2 days by non-radioactive cell proliferation assay; format: functional, organism-based; details: Huh-7, 48 h
SARS-CoV [18] = test: Antiviral activity against SARS coronavirus infected in HuH7 cells expressing T7 RNA polymerase assessed as reduction in viral RNA replication incubated for 24 hrs by luciferase reporter gene assay; format: functional, organism-based; details: Severe acute respiratory syndrome-related coronavirus, Huh-7, 24 h
Method in brief: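 SARS-CoV replicon (DNA-launched, Renilla luciferase reporter) was transfected into Huh-T7 cells at 80–90% confluency. Compound at 0, 1.25, 2.5, 5, 10, 20 or 40 µM in growth medium was added after transfection. At 24 h, cells were lysed and luciferase activity measured. Runs were in triplicate or quadruplicate, reported as mean ± SD.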

enterovirus D68 = test: Antiviral activity against Enterovirus D68 infected in HeLa Rh cells assessed as reduction in virus-induced cytopathic effect incubated for 3 days by MTS assay; format: functional, organism-based; details: Enterovirus D, 72 h; method in brief: as §3
Human coronavirus 229E = test: Antiviral activity against Human coronavirus 229E infected in HuH7 cells expressing T7 RNA polymerase assessed as reduction in virus-induced cytopathic effect incubated for 48 hrs by Alamar blue based assay; format: functional, organism-based; details: Huh-7, 48 h

Row | SMILES | IC50 [1] [µM] | IC50 [2] [µM] | EC50 (Enterovirus A71 [3]) [µM] | IC50 [4] [µM] | IC50 [5] [µM] | EC50 (Enterovirus A71 [6]) [µM] | EC50 (SARS-CoV [7]) [µM] | CC50 at 48 h [9] [µM] | EC50 (rhinovirus A2) [µM] | EC50 [10] [µM] | EC50 [13] [µM] | EC50 [14] [µM] | CC50 at 72 h [15] [µM] | EC50 (rhinovirus B14) [µM] | CC50 at 72 h [16] [µM] | EC50 [17] [µM] | EC50 (SARS-CoV [18]) [µM] | EC50 (Human coronavirus 229E) [µM] | further results
1 | CCCC[C@H](NC(=O)/C=C/c1ccccc1)C(=O)N[C@@H](C[C@@H]1CCNC1=O)C(=O)C(=O)NCc1ccccc1 | 3.24 | 8.5 | > 20 | 5.2 | > 50 | – | – | – | – | – | – | – | – | – | – | – | – | – | –
2 | O=C(/C=C/c1ccccc1)N[C@H](C(=O)N[C@@H](C[C@@H]1CCNC1=O)C(=O)C(=O)NCc1ccccc1)C1CC1 | > 30 | 6.27 | – | 15.4 | 11.5 | – | – | – | – | – | – | – | – | – | – | – | – | – | –
3 | O=C(/C=C/c1ccccc1)N[C@@H](CC1CCC1)C(=O)N[C@@H](C[C@@H]1CCNC1=O)C(=O)C(=O)NCc1ccccc1 | 10.8 | 1.44 | 20 | 4.78 | 3.43 | 41 | 7 | 124 | 3.7 | 10.4 | 9.8 | 4.3 | 65 | 4.2 | 100 | 0.02 | 6.7 | – | selectivity ratio [8]: > 15; selectivity ratio [11]: > 15; selectivity ratio [12]: > 15
4 | CC(C)(C)OC(=O)N[C@@H](C[C@@H]1CCNC1=O)C(=O)C(=O)NCc1ccccc1 | > 50 | – | > 10 | > 50 | > 50 | – | – | – | – | – | – | > 10 | – | – | – | – | > 40 | – | –
5 | CC(C)C[C@H](NC(=O)/C=C/c1ccccc1)C(=O)N[C@@H](C[C@@H]1CCNC1=O)C(=O)C(=O)NCc1ccccc1 | 13.8 | 0.33 | > 10 | 3.82 | 1.08 | 72 | 14.2 | > 188 | 8.9 | 24 | 9.2 | > 10 | 103 | 13.4 | 115 | 0.0046 | 7.2 | 0.6 | EC50 (enterovirus D68): 4.44 µM
6 | O=C(/C=C/c1ccccc1)N[C@@H](CC1CC1)C(=O)N[C@@H](C[C@@H]1CCNC1=O)C(=O)C(=O)NCc1ccccc1 | 18.5 | 0.24 | > 20 | 4.25 | 1.37 | 46 | 18.4 | > 189 | 3.8 | 10.4 | 10.9 | 18 | 103 | 5.5 | 106 | 0.08 | 1.9 | 1.3 | –
7 | O=C(/C=C/c1ccccc1)N[C@@H](Cc1ccc(F)cc1)C(=O)N[C@@H](C[C@@H]1CCNC1=O)C(=O)C(=O)NCc1ccccc1 | 2.32 | – | > 20 | 8.69 | > 50 | – | – | – | – | – | – | – | – | – | – | – | – | – | –
8 | O=C(/C=C/c1ccccc1)N[C@@H](CC1CCCC1)C(=O)N[C@@H](C[C@@H]1CCNC1=O)C(=O)C(=O)NCc1ccccc1 | 4.73 | 1.27 | 8.9 | 1.93 | 5.41 | 4.2 | 4.9 | 47.5 | 0.51 | 8.1 | 11.1 | 5.1 | 33.2 | 0.42 | 30.8 | 0.007 | 3.6 | 2.5 | –
9 | C#CC[C@H](NC(=O)/C=C/c1ccccc1)C(=O)N[C@@H](C[C@@H]1CCNC1=O)C(=O)C(=O)NCc1ccccc1 | 8.5 | 10.7 | – | 8.93 | 17.4 | – | – | – | – | – | – | – | – | – | – | – | > 20 | – | –
